Assays:
[1] = tested on: Mus musculus; experiment: Antitumor activity against E0771 mammary adenocarcinoma in mice at 12 mg/kg(5 days) was determined and tumor volume at day 14 was reported; format: functional
Outline: (§1)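 Mice bearing implanted E0771 mammary adenocarcinoma, five per test group. Dosing was daily for 5 days, starting on day 3 after implantation. Tumor volume (mm³) was calculated as 4/3πr³ and is also expressed as treated/control (%).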

[2] = biological target: T1, Dihydrofolate reductase (Mus musculus, UniProt P00375); experiment: Inhibitory activity of Dihydrofolate reductase in L1210 cells; format: cell-based
T1 sequence (P00375 whole entry): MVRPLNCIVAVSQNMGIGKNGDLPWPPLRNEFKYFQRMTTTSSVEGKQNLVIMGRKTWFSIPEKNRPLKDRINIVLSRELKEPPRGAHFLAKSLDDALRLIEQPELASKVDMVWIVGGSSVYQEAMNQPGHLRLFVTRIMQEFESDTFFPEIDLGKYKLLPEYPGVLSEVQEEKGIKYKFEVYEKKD

[3] = tested on: Mus musculus; experiment: Antitumor activity against E0771 mammary adenocarcinoma in mice at 24 mg/kg(5 days) was determined and tumor volume at day 14 was reported; format: functional; outline: as §1
[4] = tested on: Mus musculus; experiment: Antitumor activity against E0771 mammary adenocarcinoma in mice at 24 mg/kg(5 days) was determined and tumor volume at day 10 was reported; format: functional; outline: as §1
[5] = tested on: CCRF S-180; experiment: Tested for the ability to inhibit growth in vitro against S180; format: functional, cell-based; details: Mus musculus
[6] = tested on: Mus musculus; experiment: Antitumor activity against E0771 mammary adenocarcinoma in mice at 12 mg/kg(5 days) was determined and tumor volume at day 10 was reported; format: functional; outline: as §1
[7] = tested on: Mus musculus; experiment: Antitumor activity against E0771 mammary adenocarcinoma in mice at 12 mg/kg (5 days) was determined and […] at day 14 was reported; format: functional
[8] = tested on: Mus musculus; experiment: Antitumor activity against E0771 mammary adenocarcinoma in mice at 12 mg/kg(5 days) was determined and tumor volume at day 7 was reported; format: functional; outline: as §1
[9] = tested on: HL-60; experiment: Tested for the ability to inhibit growth in vitro against HL60; format: functional, cell-based; details: Homo sapiens
[10] = Activity relative to saturating aminopterine at 100 uM against CCRF-CEM Folyl-polyglutamate synthetase; format: ADME; details: human
Outline: (§2)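 FPGS from CCRF-CEM cells: freeze-thawed lysates fractionated by (NH₄)₂SO₄ (0–40% saturation pellet) and gel sieving, stored at –90 °C in 20% glycerol, free of detectable γ-glutamyl hydrolase. Product was separated on DEAE-cellulose minicolumns. Run in duplicate or triplicate, and each experiment was repeated at least once.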

[11] = tested on: CCRF-CEM; experiment: Percent inhibition of Folyl-polyglutamate synthase from CCRF-CEM cells; format: cell-based; parameters: concentration or dose not given beside the values; details: Homo sapiens, dose or concentration not given here
Outline: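 FPGS was partially purified from CCRF-CEM cells by (NH₄)₂SO₄ fractionation and gel sieving, with no detectable γ-glutamyl hydrolase. Product was separated on DEAE-cellulose. Percent inhibition is reported.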

[12] = tested on: L1210; experiment: Tested for transport into L1210 cells measured as cell influx; format: functional, cell-based, Mus musculus
[13] = tested on: Mus musculus; experiment: Antitumor activity against E0771 mammary adenocarcinoma in mice at 24 mg/kg(5 days) was determined and […] at day 10 was reported; format: functional
[14] = tested on: Mus musculus; experiment: Antitumor activity against E0771 mammary adenocarcinoma in mice at 12 mg/kg (5 days) was determined and […] at day 10 was reported; format: functional
Outline: (§3)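 E0771 mammary adenocarcinoma implanted in mice, five mice per group. Treatment was given daily for 5 days, starting day 3 after implantation. Tumor volume was calculated as 4/3πr³ and averaged on days 7, 10 and 14. T/C (%) is the treated/control tumor volume. Toxic deaths were recorded.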

[15] = tested on: L1210; experiment: Tested for the ability to inhibit growth in vitro against L1210; format: functional, cell-based; details: Mus musculus
[16] = tested on: Mus musculus; experiment: Antitumor activity against E0771 mammary adenocarcinoma in mice at 24 mg/kg(5 days) was determined and tumor volume at day 7 was reported; format: functional; outline: as §1
[17] = tested on: Mus musculus; experiment: Antitumor activity against E0771 mammary adenocarcinoma in mice at 24 mg/kg(5 days) was determined and […] at day 14 was reported; format: functional
[18] = tested on: Mus musculus; experiment: Antitumor activity against E0771 mammary adenocarcinoma in mice at 12 mg/kg(5 days) was determined and […] at day 7 was reported; format: functional
[19] = tested on: Mus musculus; experiment: Antitumor activity against E0771 mammary adenocarcinoma in mice at 24 mg/kg(5 days) was determined and […] at day 7 was reported; format: functional; outline: as §3
[20] = tested on: Mus musculus; experiment: Antitumor activity against E0771 mammary adenocarcinoma in mice at 30 mg/kg(5 days) was determined and […] at day 14 was reported; format: functional
[21] = tested on: Mus musculus; experiment: Antitumor activity against E0771 mammary adenocarcinoma in mice at 3 mg/kg(5 days) was determined and […] at day 7 was reported; format: functional; outline: as §3
[22] = tested on: Mus musculus; experiment: Antitumor activity against E0771 mammary adenocarcinoma in mice at 30 mg/kg(5 days) was determined and tumor volume at day 14 was reported; format: functional
[23] = tested on: Mus musculus; experiment: Antitumor activity against E0771 mammary adenocarcinoma in mice at 100 mg/kg(5 days) was determined and tumor volume at day 14 was reported; format: functional; outline: as §1
[24] = biological target: T2, Folylpolyglutamate synthase, mitochondrial (Mus musculus) (UniProt P48760); experiment: Specific activity of L1210 Folyl-polyglutamate synthase
T2 sequence (whole entry): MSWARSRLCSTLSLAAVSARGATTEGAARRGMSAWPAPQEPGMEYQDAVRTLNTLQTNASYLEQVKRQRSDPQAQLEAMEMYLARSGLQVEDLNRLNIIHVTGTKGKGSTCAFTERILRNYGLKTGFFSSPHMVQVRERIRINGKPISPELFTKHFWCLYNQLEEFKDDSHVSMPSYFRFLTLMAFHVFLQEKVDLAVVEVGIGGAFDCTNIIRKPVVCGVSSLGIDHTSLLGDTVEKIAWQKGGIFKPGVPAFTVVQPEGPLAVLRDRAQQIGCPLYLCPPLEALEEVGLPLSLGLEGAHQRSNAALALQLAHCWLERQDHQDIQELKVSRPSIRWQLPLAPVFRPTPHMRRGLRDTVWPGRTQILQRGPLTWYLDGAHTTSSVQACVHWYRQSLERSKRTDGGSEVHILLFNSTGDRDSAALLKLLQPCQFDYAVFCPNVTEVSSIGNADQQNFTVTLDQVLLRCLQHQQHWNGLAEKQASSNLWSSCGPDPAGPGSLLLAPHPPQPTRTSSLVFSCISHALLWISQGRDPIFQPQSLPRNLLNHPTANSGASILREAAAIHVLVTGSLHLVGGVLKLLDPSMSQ
Outline: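 FPGS from L1210 cells was assayed by [³H]glutamate ligation, like the human enzyme assay. Each folate substrate was at 100 μM, and only specific activity was measured.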

[25] = tested on: Mus musculus; experiment: Antitumor activity against E0771 mammary adenocarcinoma in mice at 6 mg/kg(5 days) was determined and […] at day 10 was reported; format: functional; outline: as §3
[26] = tested on: CCRF S-180; experiment: Tested for the ability to inhibit growth in vitro against S180 cells; format: functional, cell-based; details: Mus musculus
[27] = tested on: Mus musculus; experiment: Antitumor activity against E0771 mammary adenocarcinoma in mice at 3 mg/kg(5 days) was determined and […] at day 10 was reported; format: functional; outline: as §3
[28] = tested on: Mus musculus; experiment: Antitumor activity against E0771 mammary adenocarcinoma in mice at 100 mg/kg(5 days) was determined and […] at day 14 was reported; format: functional
[29] = tested on: Mus musculus; experiment: Antitumor activity against E0771 mammary adenocarcinoma in mice at 3 mg/kg(5 days) was determined and tumor volume at day 10 was reported; format: functional; outline: as §1
[30] = tested on: Mus musculus; experiment: Antitumor activity against E0771 mammary adenocarcinoma in mice at 6 mg/kg(5 days) was determined and tumor volume at day 10 was reported; format: functional; outline: as §1
[31] = tested on: Mus musculus; experiment: Antitumor activity against E0771 mammary adenocarcinoma in mice at 6 mg/kg(5 days) was determined and […] at day 7 was reported; format: functional; outline: as §3
[32] = tested on: Mus musculus; experiment: Antitumor activity against E0771 mammary adenocarcinoma in mice at 6 mg/kg(5 days) was determined and tumor volume at day 7 was reported; format: functional; outline: as §1
[33] = tested on: Folyl-polyglutamate synthase; experiment: Michaelis-Menten constant was determined against CCRF-CEM Folyl-polyglutamate synthase; format: ADME; details: human, folylpolyglutamate synthase from CCRF-CEM cells; outline: as §2
[34] = tested on: Mus musculus; experiment: Antitumor activity against E0771 mammary adenocarcinoma in mice at 3 mg/kg(5 days) was determined and tumor volume at day 7 was reported; format: functional; outline: as §1

Question: For `Cc1c(CN(C)c2ccc(C(=O)NC(CCC(=O)O)C(=O)O)c3ccccc23)cnc2nc(N)nc(N)c12` (configuration not stated), which Tumor volume [1] is on record?
Answer: The Tumor volume was 1048 mm**3.

Question: And the Ki [2]?
Answer: The Ki was 0.00484 nM.

Question: What about the Tumor volume [3] of the same molecule?
Answer: The Tumor volume was 493 mm**3.

Question: What about the Tumor volume [4] of the same molecule?
Answer: The Tumor volume was 119 mm**3.

Question: And the IC50 [5]?
Answer: The IC50 was 2.6 nM.

Question: What about the Tumor volume [6] of the same molecule?
Answer: Its Tumor volume is 333 mm**3.

Question: And the T/C [7]?
Answer: Its T/C is 60%.

Question: And the Tumor volume [8]?
Answer: The Tumor volume was 108 mm**3.

Question: And the IC50 [9]?
Answer: The IC50 was 0.56 nM.

Question: What about the “Relative Vmax” value [10] of the same molecule?
Answer: The value was 0.04.

Question: What about the inhibition [11] of the same molecule?
Answer: Its inhibition is 10%.

Question: And the Ki [12]?
Answer: Its Ki is 660 nM.

Question: What about the T/C [13] of the same molecule?
Answer: The T/C was 19%.

Question: And the T/C [14]?
Answer: The T/C was 53%.

Question: What about the IC50 [15] of the same molecule?
Answer: Its IC50 is 2.4 nM.

Question: And the Tumor volume [16]?
Answer: Its Tumor volume is 87 mm**3.

Question: What about the T/C [17] of the same molecule?
Answer: The T/C was 28%.

Question: What about the T/C [18] of the same molecule?
Answer: The T/C was 49%.

Question: What about the T/C [19] of the same molecule?
Answer: The T/C was 39%.

Question: For `CN(Cc1cnc2nc(N)nc(N)c2n1)c1ccc(C(=O)N[C@@H](CCC(=O)O)C(=O)O)cc1` [METHOTREXATE], which T/C [20] is on record?
Answer: The T/C was 31%.

Question: And the T/C [21]?
Answer: The T/C was 81%.

Question: And the Tumor volume [22]?
Answer: Its Tumor volume is 540 mm**3.

Question: What about the Tumor volume [23] of the same molecule?
Answer: Its Tumor volume is 1437 mm**3.

Question: What about the Specific activity (pM hr-1 (mg of protein)-1) [24] of the same molecule?
Answer: The Specific activity (pM hr-1 (mg of protein)-1) was 0.38.

Question: And the IC50 [9]?
Answer: The IC50 was 8.1 nM.

Question: What about the T/C [25] of the same molecule?
Answer: Its T/C is 30%.

Question: And the IC50 [26]?
Answer: Its IC50 is 10 nM.

Question: And the T/C [27]?
Answer: The T/C was 100%.

Question: And the Ki [12]?
Answer: The Ki was 3930 nM.

Question: What about the T/C [28] of the same molecule?
Answer: Its T/C is 83%.

Question: What about the Tumor volume [29] of the same molecule?
Answer: Its Tumor volume is 624 mm**3.

Question: And the Tumor volume [30]?
Answer: Its Tumor volume is 187 mm**3.

Question: And the T/C [31]?
Answer: The T/C was 49%.

Question: And the Tumor volume [32]?
Answer: The Tumor volume was 108 mm**3.

Question: And the Km [33]?
Answer: Its Km is 42 µM.

Question: What about the IC50 [15] of the same molecule?
Answer: Its IC50 is 9 nM.

Question: And the Tumor volume [34]?
Answer: The Tumor volume was 180 mm**3.

— ChEMBL document CHEMBL1126566, “Studies on analogues of classical antifolates bearing the naphthoyl group in place of benzoyl in the side chain” (J Med Chem, 1993)
